Measured values taken from PubChem BioAssay AID624466 (The Scripps Research Institute Molecular Screening Center, 2012).
Hit rate of the full screen: of about 360,000 compounds, about 5,400 (1.5%) were called active.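 Rule for the calls: active = inhibition above a per-plate cutoff, the mean inhibition of test compounds on that plate plus 3 SD (cut at about 49% in these data); inactive = the rest.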 This excerpt belongs to a sample that is enriched for actives.

These compounds were tested against Trace amine-associated receptor 1 (Homo sapiens) (UniProt Q96RJ0) (assay: blockers of beta-PEA-driven TAAR1 calcium signal – Fluo-8 calcium fluorescence, CHO RD-HGA16 cells, primary screen (AID 624466;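 note: 0% = DMSO plus EC80 beta-PEA response and 100% = DMSO alone without agonist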)). Conditions: CHO RD-HGA16 TAAR1, Fluo-8 calcium fluorescence, antagonist; at 3 µM; stronger effect = higher value.
Trace amine-associated receptor 1 (Homo sapiens), sequence (Q96RJ0 whole entry, looked up, the tested form may be a part): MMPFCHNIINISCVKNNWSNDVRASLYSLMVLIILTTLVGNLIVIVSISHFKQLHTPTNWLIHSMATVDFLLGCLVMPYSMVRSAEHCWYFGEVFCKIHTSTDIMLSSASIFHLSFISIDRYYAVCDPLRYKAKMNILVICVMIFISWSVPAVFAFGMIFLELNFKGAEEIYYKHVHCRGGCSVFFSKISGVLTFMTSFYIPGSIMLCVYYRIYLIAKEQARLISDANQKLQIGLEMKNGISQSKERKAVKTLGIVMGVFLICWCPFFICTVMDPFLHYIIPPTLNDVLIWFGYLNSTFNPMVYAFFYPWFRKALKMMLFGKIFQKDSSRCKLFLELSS
Summary of the method: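 Test system – hTAAR1-expressing CHO RD-HGA16 cells, Gα16-coupled · Also added – β-PEA at EC80 concentration, post-compound challenge · Compound – 3 µM, single point · Incubation – dye loading 75 min at 37 °C, then 30 min room temperature · Measured by – Fluo-8 intracellular calcium dye fluorescence, real-time kinetic reads · Benchmarks – vehicle and agonist controls · Replicates – singlicate, one well per test compound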

inhibition, active:
OC(CNCCc1ccc(Cl)cc1Cl)COc1ccccc1 (stereo unspecified) 52.8%, Cc1cccc(C)c1NC(=O)CNC(=O)C1CCCC1 100%, Cc1cc(OCc2ccc(C(=O)Nc3ccc(C(=O)O)cc3)o2)ccc1Cl 50.2%, O=C(CN1CCCSc2ccccc21)N1CCN(S(=O)(=O)c2cccc(F)c2)CC1 49.7%, CSCCC(NC(=O)COc1ccccc1)C(=O)OCCOc1ccc(Br)cc1 (stereo unspecified) 55.7%, O=C(CSc1nc(-c2ccco2)cc(C(F)(F)F)n1)NCc1cccs1 58.2%, Cc1ccc(OCCC(=O)OCC(=O)N2c3ccccc3NC(=O)C2(C)C)cc1 50.6%, CCC(c1nnnn1Cc1ccco1)N(CCc1ccccc1)Cc1cc2ccc(OC)cc2[nH]c1=O (stereo unspecified) 85.2%, CCOc1ccc(NC(=O)Nc2ccc(N(C)C(C)=O)cc2)cc1 51.5%, Cc1cc(OCCCCOc2ccc(C#N)cc2)ccc1[N+](=O)[O-] 51.1%, CC(=O)Nc1ccc(NC(=O)COC(=O)C2CCC(C(C)(C)C)CC2)cc1 (stereo unspecified) 65.2%, COc1ccc(/C=C/C(=O)Nc2ccc(C34CC5CC(CC(O)(C5)C3)C4)cc2)cc1OC 71.5%, Cc1onc(-c2c(F)cccc2Cl)c1C(=O)Nc1cccc(S(=O)(=O)N2CCCCC2)c1 60.4%, Cc1ccn2c(=O)c(C(=O)NCCC3=CCCCC3)c(O)nc2c1 64.5%, COC(=O)C1=C(C)N(Cc2ccc(F)cc2)C(=S)NC1c1cccc(Cl)c1 (stereo unspecified) 64.3%, CNC(=O)c1ccsc1NC(=O)c1ccc(S(=O)(=O)N2CCc3ccccc32)cc1 62.9%

inhibition, inactive:
CC(C)CCNc1nc(N2CCCC2)c2c(c1C#N)CCN(C)C2 -24.7%, O=C1NC[C@H](CCCCN2C[C@H](Cc3ccccc3)N(Cc3ccccc3)C(=O)C2=O)N(CCc2ccc(O)cc2)C1=O -9.2%, O=C(CCS(=O)(=O)Cc1ccccc1)Nc1ccc2c(c1)OCCO2 -13.2%, O=C(N[C@H](Cc1ccccc1)C(=O)N1CCCN(Cc2cccs2)CC1)[C@H]1O[C@@H](n2ccc(=O)[nH]c2=O)[C@H](O)[C@@H]1O -9.92%, COCCNC(=O)C1C(=O)Nc2ccccc2C(=O)N1c1ccc2c(c1)OCCO2 (stereo unspecified) -30.9%, CCCCc1nc(NCc2ccccc2)c(C#N)c2c1CCCC2 -12.6%, Cc1ccc(-c2nc3c(C)cc(Br)cn3c2Cc2ccccc2)cc1 -21.5%, CCCn1nc(NS(=O)(=O)c2ccc(F)cc2)c2cc3ccccc3nc21 9.03%, C/C(=N\N1CCN(Cc2ccc(C)cc2)CC1)c1ccco1 -4.82%, CC(C)(C)n1ncc2c(=O)n(Cc3ccc(Cl)cc3)cnc21 18.1%, Cc1ccc(C(=O)Nc2ccc(C)c(S(=O)(=O)N(C)C)c2)s1 11.3%, COc1ccc(S(=O)(=O)N2CCC(C(=O)NCCC(=O)NCc3cccc(OC)c3)CC2)cc1 -10.5%, O=C(C[C@H]1CC[C@@H](NC(=O)c2ccncc2)[C@@H](CO)O1)NCC1CC1 -5.86%, C=CC[C@@H](Cc1ccc(F)cc1)C(=O)OC[C@H]1CCCN1C(=O)[C@H](CC=C)CC(=O)N(CCO)Cc1ccccc1 39.6%, CSc1ccc(/C=N/NC(=O)c2cccc(Cl)c2)cc1 8.63%, C=CC[C@]12C[C@@]3(O[C@H](c4ccc(C(F)(F)F)cc4)N=C3C[C@H](c3ccc(OC)cc3)[C@H]1C)N(C1CCN(Cc3ccccc3)CC1)C2=O -52.6%, O=C1Nc2c(Br)cc(Br)cc2C1(O)N1CCOCC1 (stereo unspecified) 1.94%, O=C(C1=C[C@H](C2CC2)C[C@H](OCc2ccc(CO)cc2)O1)N1CCN(Cc2ccccc2)CC1 1.78%, COc1ccccc1CNC(=O)C1CCCN(S(=O)(=O)c2cccc3cccnc23)C1 (stereo unspecified) -10.9%, O=CN1CCN(C(=O)c2ccc(Br)o2)CC1 -11.1%, CCNC(=O)c1cc2c(c(-c3cccc(-c4cncnc4)c3)n1)[C@H](CCO)N(C(C)=O)C2 -0.11%, CC(C)c1cc(Cn2c3ccccc3c(=O)n2C(C)Cn2cc(C3CC3)nn2)on1 (stereo unspecified) -16%, Nc1[nH]c(C(=O)c2ccccc2)c(-c2ccc(Cl)cc2Cl)c1C(=O)c1ccccc1 -37.8%, COc1ccc(-c2nc3cnccn3c2NC2CCCCC2)cc1-c1cccc(Cl)c1 -50.3%, CC(C)C[C@@H]1COc2cc(N3CCC[C@@H]3CO)ccc2S(=O)(=O)N1 -24.6%, O=C(NC1CCCCC1)C(c1cc2ccccc2o1)n1c(=O)c(-c2ccco2)nc2ccccc21 (stereo unspecified) -22.4%, C/C(N)=C(/C#N)C(=O)COC(=O)c1cc(-c2ccc(C)cc2)nc2ccccc12 -4.69%, CCS(=O)(=O)c1ccc(-c2cccc(NC(=O)c3ccc(Br)o3)c2)nn1 13.4%, CN1CCCc2nc(-c3ccccc3)ccc21 -0.46%, Nc1ncnc2c1ncn2C1OC(CO)CC1O (stereo unspecified) -14.9%, C=CCN=C1NC(c2cccc(C(F)(F)F)c2)C(C(=O)OC)=C(C)N1C (stereo unspecified) 5.15%, CCNS(=O)(=O)c1ccc(CCC(=O)N2CCN(c3ccc(OC)cc3)CC2)cc1 8.27%, CC(C)CN1C(=O)CN(S(C)(=O)=O)CC1(C)C(=O)NCc1ccccc1 (stereo unspecified) -16.9%, O=C(COc1ccc(Cl)cc1)NCCSc1ccccc1 0.81%, CCCCCCCCN1C(=O)[C@@H](CC(=O)NCCCC)C[C@@]2(C(=O)OC)C1=C[C@H](C(C)(C)C)O[C@@H]2C -28.5%, Cc1ccc(S(=O)(=O)N2CCCC2C(=O)NCc2ccco2)cc1 (stereo unspecified) -5.82%, Nc1ccn([C@@H]2O[C@H](C(=O)N[C@H]3CCCCNC3=O)[C@@H](O)[C@H]2O)c(=O)n1 21.5%, CCOC(=O)C(Cc1ccc(N)cc1)N1C(=O)c2ccccc2C1=O (stereo unspecified) 10.7%, C[N+](C)(C)CCNC(=O)c1c[nH]c2ccccc12 -17.1%, CCOc1ccc(C(=O)Nc2ccc(CN3CCOCC3)cc2)cc1Cl 3.95%, CC(=N\NC(=O)c1cc(Br)ccc1O)/C(=N/O)C(=O)Nc1ccccc1 -8.22%, Cc1nc(NC(=O)C(C)(C)C)sc1[N+](=O)[O-] -6.34%, CC[C@H](C)[C@H]1CNC(=O)C(=O)N1CC1CCN(CCc2ccc(OC)c(OC)c2)CC1 9.23%, COC(=O)C1=C(C)N(Cc2ccc(C(F)(F)F)cc2)C(=NCc2ccccc2)NC1c1ccccc1C(F)(F)F (stereo unspecified) -9.36%, CC(C)n1ncc2c(C(=O)NCc3ccccc3CN(C)C)cc(C3CC3)nc21 -19.6%, COc1ccc(-c2ccc(CN3C(CC(C)C)C(=O)N(Cc4cn(CC5CCCCC5)nn4)CCS3(=O)=O)cc2)cc1 (stereo unspecified) -8.03%, CCn1c(/C=C/Nc2ccccc2)[n+](CC)c2ccc(C(=O)OCC(F)(F)F)cc21 -27.5%, Cc1ccc(C2NC(C(=O)O)CS2)cc1 (stereo unspecified) -13.1%, COc1cc(C(=O)OC(C)C(=O)NCC2CCCCC2)cc(NC(=O)c2ccco2)c1OC (stereo unspecified) -4.96%, CCCC[C@@H]1CN=C(N)N1CCc1cc(C(F)(F)F)cc(C(F)(F)F)c1 0.75%, COc1ccccc1N1CCN(C(=O)c2ccc(NC3=NC4CS(=O)(=O)CC4S3)cc2)CC1 (stereo unspecified) -7.44%, CN[C@H]1C[C@H]2c3cc(Oc4ccccc4C)ccc3CCN2C(=O)[C@H]1[C@H](C)O 0.22%, COC(=O)c1ccc(C2NC(=O)NC(C)=C2C(=O)N(C)C)cc1 (stereo unspecified) -4.25%, CC1(C(=O)NCc2ccccc2)CN(S(C)(=O)=O)CC(=O)N1CC(F)(F)F (stereo unspecified) -8.96%, Cc1cc(OCCOc2cccc3cccnc23)c(C)cc1Cl -4.44%, Cc1ccc(Cn2c(C)c(C(=O)NCc3ccccc3C(F)(F)F)sc2=O)cc1 24%, C=CCC[C@@H](Cc1ccc(F)cc1)C(=O)OC[C@@H](C)NC(=O)[C@H](CC=C)CC(=O)N(CCO)Cc1ccccc1 46.1%, COc1ccc(C(=O)NC(C)CCc2ccccc2)c(OC)c1 (stereo unspecified) -22.5%, Cc1ccc(C)c(CN2CCC(CNC(=O)C3CCCN(c4ncnc5c4nc4n5CCCCC4)C3)CC2)c1 (stereo unspecified) -10.2%, CSCc1ccc(C(=O)Nc2cc(C)cc(C)c2)cc1 16.7%, CC(=O)N1Cc2cc(C(=O)NCc3cccc(F)c3)nc(-c3cccc(C4=CCCCC4)c3)c2[C@H]1CCO 18.2%, CCOC(=O)C1CCN(C(=O)C2(NC(=O)Nc3cccc(F)c3)CCCCC2)CC1 -26.8%, CCC(=O)Nc1c(S(=O)(=O)c2ccccc2)c2nc3ccccc3nc2n1Cc1ccccc1 -31.1%, Cc1ccc(SCC(=O)Nc2ccc3c(c2)OCCO3)cc1 -11.4%, CCOc1ccc(NC(=O)N2CCN(CC)CC2)cc1 13.8%, C[C@H](CO)N1C[C@H](C)[C@@H](CN(C)C(=O)Nc2ccccc2F)OCc2cn(nn2)CCCC1=O 6.99%, CCOCCCN1C(=O)CN(C2CCCCC2)C(=O)C1c1ccc(OCC)c(OC)c1 (stereo unspecified) 11.2%, CN(C(=O)c1cccc(OC2CCN(S(=O)(=O)N(C)C)CC2)c1)C1CCOC1 (stereo unspecified) -15.9%, O=C(COC(=O)c1ccc(O)cc1O)NC(=O)c1ccccc1 -0.49%, COc1ccccc1Cc1c(-c2ccc(F)cc2)nc2ccc(C)cn12 -18.1%
